# Screens: PubChem, several laboratories
# A selection: hits, their analogues and other compounds. The true share with any hit is near 2.4%.
# SUMO HTRF inh: inhibitors of in vitro SUMOylation cascade, primary screen, biochemical, HTRF, uHTS | inhibition, % at 35 µM | HTRF SUMOylation assay, SAE1/SAE2 + UBC9 | AID 2006, 2009 | 0.36% of 290,000 active; in the data active = inhibition above about 50%, passing the limit was not always enough; inconclusive = no clear call, values can overlap the other calls
# APOBEC3G inh: APOBEC3G DNA deaminase inhibitors, primary screen, biochemical, fluorescence, single-stranded DNA substrate, uHTS; recombinant A3G, ssDNA deamination FAM/TAMRA fluorescence; DNA dC->dU-editing enzyme APOBEC-3G (Homo sapiens), Q9HC16; AID 493012, 2011; 0.28% of 330,000 active; inhibition, % at 20 µM;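 active = inhibition of at least 40% at 20 µM, with no more than 30% in the related APOBEC3A deaminase screen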;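 note: plate controls were DMSO wells with A3G for no effect and wells lacking A3G enzyme for full effect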
# PfG6PD inh: PfG6PD enzyme inhibitors, primary screen, biochemical, fluorescence intensity, uHTS | PfGluPho enzyme, NADPH resazurin-diaphorase fluorescence | inhibition, % at 20 µM | 0.78% of 350,000 active | AID 504690, 2011;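 active = inhibition reaching at least a set limit at 20 µM in the primary screen, cut at about 59% in these data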;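 note: 0% = DMSO wells with substrate and 100% = DMSO wells lacking glucose-6-phosphate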
# HKDC1 inhibitor: HKDC1 hexokinase inhibitors, primary screen, biochemical, fluorescence, uHTS | inhibition, % at 20 µM | Q2TB90 | recombinant HKDC1, G6PDH/diaphorase resazurin coupled fluorescence | AID 493160, 2011 | 0.16% of 340,000 active;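 active = inhibition above about 35% when tested at 20 µM, limit read from the data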;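 note: plate controls were DMSO wells with enzyme for no effect and DMSO wells lacking enzyme for full effect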
# Target sequence (Q2TB90 whole entry, looked up): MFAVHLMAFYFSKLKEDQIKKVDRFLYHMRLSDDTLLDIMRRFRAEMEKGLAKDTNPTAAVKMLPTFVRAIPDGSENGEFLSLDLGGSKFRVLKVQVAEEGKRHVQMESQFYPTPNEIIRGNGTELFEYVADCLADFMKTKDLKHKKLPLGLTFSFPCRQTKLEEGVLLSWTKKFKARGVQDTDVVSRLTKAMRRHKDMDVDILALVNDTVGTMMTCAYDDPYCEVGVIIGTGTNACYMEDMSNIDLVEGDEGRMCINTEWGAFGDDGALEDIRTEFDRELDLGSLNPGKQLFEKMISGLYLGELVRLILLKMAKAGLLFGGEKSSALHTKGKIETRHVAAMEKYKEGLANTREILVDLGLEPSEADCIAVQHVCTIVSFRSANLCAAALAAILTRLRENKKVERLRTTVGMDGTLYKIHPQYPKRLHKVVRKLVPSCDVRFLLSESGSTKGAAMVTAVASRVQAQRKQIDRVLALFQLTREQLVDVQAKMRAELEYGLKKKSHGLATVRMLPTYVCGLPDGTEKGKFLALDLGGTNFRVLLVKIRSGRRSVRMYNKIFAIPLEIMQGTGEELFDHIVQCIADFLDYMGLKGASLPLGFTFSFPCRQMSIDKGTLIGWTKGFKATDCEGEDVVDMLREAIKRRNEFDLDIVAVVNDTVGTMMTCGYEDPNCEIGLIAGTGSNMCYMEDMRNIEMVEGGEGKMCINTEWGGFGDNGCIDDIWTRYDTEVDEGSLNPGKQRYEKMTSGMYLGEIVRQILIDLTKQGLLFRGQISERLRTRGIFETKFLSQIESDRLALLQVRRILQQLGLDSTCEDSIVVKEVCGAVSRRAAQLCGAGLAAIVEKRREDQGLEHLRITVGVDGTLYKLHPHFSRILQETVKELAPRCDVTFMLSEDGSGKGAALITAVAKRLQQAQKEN
#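 System: Recombinant HKDC1 hexokinase | Amount: HKDC1 at 5 µg/mL | Reagent: Glucose with 1 mM ATP | Doses: Single 20 µM dose | Incubation: Reaction time 90 min, room temperature, protected from light | Signal: Coupled resazurin fluorescence, excitation 525 nm, emission 613 nm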
# M18AAP inhibitor: PfM18AAP inhibitors, malaria aminopeptidase, primary screen, biochemical, QFRET, recombinant enzyme. M18 aspartyl aminopeptidase (Plasmodium falciparum 3D7). inhibition, % at 7.35 µM. 1.2% of 290,000 active. H-Glu-NHMec fluorogenic cleavage;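 active = inhibition above the campaign mean inhibition over all tested compounds plus 3 SD, cut at about 28% in these data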;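 note: 0% = plate median of test compound wells and 100% = 2 mM ZnCl2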
# A3A deaminase: APOBEC3A ssDNA deaminase inhibitors, primary screen, selectivity assay for APOBEC3G inhibitor project, biochemical, FAM/TAMRA oligo cleavage fluorescence. DNA dC->dU-editing enzyme APOBEC-3A (Homo sapiens), P31941. recombinant A3A, FAM/TAMRA ssDNA deamination fluorescence. inhibition, % at 20 µM. 0.41% of 330,000 active. AID 493011, 2011;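 active = at least 40% inhibition at 20 µM here, with at most 30% in a related deaminase screen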;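 note: plate controls were A3A with DMSO for no effect and wells lacking A3A enzyme for full effect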
# * = called active by the depositor; u = inconclusive; x = no result given.
SMILES,SUMO HTRF inh,APOBEC3G inh,PfG6PD inh,HKDC1 inhibitor,M18AAP inhibitor,A3A deaminase
CC1(C)CC(=O)C(C=Nc2ccc(C(=O)c3ccccc3)cc2N=CC2=C(O)CC(C)(C)CC2=O)=C(O)C1,0,-6,5,-18,0,-4
O=C(CCCN1C(=O)/C(=C/c2ccccc2Cl)SC1=S)NCCCN1CCOCC1,13,-5,-12,-1,0,-2
CCOc1ccc2[nH]c(S(=O)(=O)CC)nc2c1Cl,10,-5,21,-4,-2,-4
Cc1cc(SCCC(=O)O)nc2ccccc12,29,-6,-12,-7,30*,-1
COc1ccc(N(CC(=O)NC2CCS(=O)(=O)C2)S(=O)(=O)c2ccc(Cl)c(Cl)c2)cc1 (stereo not given),x,-11,4,-3,x,4
O=C(COC(=O)c1ccc(NS(=O)(=O)c2cccs2)cc1)Nc1nc2c(F)c(F)c(F)cc2s1,80*,x,-31,1,2,x
CO[C@H]1C=CO[C@@]2(C)Oc3c(C)c(O)c4c(O)c(c5c(nc6cc(C)ccn65)c4c3C2=O)NC(=O)C(C)=CC=C[C@H](C)[C@H](O)[C@@H](C)[C@@H](O)[C@@H](C)[C@H](OC(C)=O)[C@@H]1C,3,-6,x,x,48*,-4
O=[N+]([O-])c1cccc(-c2cn3nc(-c4ccccc4)c(-c4ccccc4)nc3n2)c1,2,9,5,5,6,-1
Cc1nn(-c2ccccc2)c(Cl)c1/C=N/Nc1ccc(S(=O)(=O)Nc2ccccc2C(=O)O)cc1[N+](=O)[O-],62*,-7,-20,-1,1,1
C=CCCC(=O)NC1CC(C)(C)Cc2c1cnn2-c1cccc(F)c1 (stereo not given),3,1,16,0,-11,1
CC(C)c1nc(N2CCOCC2)c(C#N)c2c1CCCC2,4,0,-14,3,-6,-1
Cc1ccc(-n2nc3c(=O)n(CC(=O)NCCc4cccs4)nc(C)c3c2C)cc1,4,-1,-5,-1,1,-2
Cn1c(-c2ccc(N)cc2)nc2ccccc21,30,-3,-1,2,-7,-3
CCOc1ccc2c(c1)s/c(=N\S(=O)(=O)c1ccc(OC)cc1)n2C(F)F,-11,-1,4,-8,0,30
CCN(CC)c1ccc(N=Cc2ccc([N+](=O)[O-])o2)cc1,-57,6,69*,5,17,3
C#CCOCCOCCOCCNc1nc(N2CCN(C(=O)C(Cc3cc4ccccc4[nH]3)n3cc(C(N)C(C)CC)nn3)CC2)nc(N2CCN(C(=O)C(Cc3cc4ccccc4[nH]3)n3cc(C(N)C(C)CC)nn3)CC2)n1 (stereo not given),6,-7,61*,28,-15,-4
C/C(=N\Nc1cccc([N+](=O)[O-])c1)c1ccccc1O,-1,0,58,-1,10,1
Cc1ccc(C(=O)Nn2cnnc2)cc1,6,-5,-4,-2,29*,-3
Cc1ccc2cc(C)c(Sc3nnnn3-c3ccccc3)nc2c1,3,x,9,-7,-7,x
Cc1nnc(N/N=C/c2c[nH]c3ccccc23)[nH]c1=O,6,3,6,-7,29*,23
O=S(=O)(O)c1cccc2c(N=Nc3ccc(O)c4ncccc34)cccc12,90*,x,-5,10,16,x
O=C(COc1ccc(Nc2ccccc2)cc1)OCC(=O)N1CCCCC1,-4,-4,21,3,29*,-6
Cc1ccsc1C=Nc1ccc(O)cc1,x,10,84*,24,12,2
C=CCC(CC(O)COCCC)C(=O)NNC(=S)Nc1ccccc1 (stereo not given),-9,-3,7,-2,30*,-4
CCN(CC)CCNC(=S)Nc1ccc2nc(N3CCN(CC)CC3)cc(C)c2c1,11,-4,3,-1,0,0
SMILES,SUMO HTRF inh,APOBEC3G inh,PfG6PD inh,HKDC1 inhibitor,M18AAP inhibitor,A3A deaminase
CC(C)Nc1nc(NC(C)C)nc(N(C)C(N)=O)n1,-6,-1,-3,-11,-3,2
Cc1oc2c(c1C(=O)O)C(=O)c1ccccc1C2=O,57,8,32,14,7,11
O=C(N/N=C/c1ccccc1C(=O)O)c1ccccc1Br,3,-3,-3,0,13,0
CC1(C)Cc2cccc(OCC(=O)N3CCN(S(=O)(=O)c4ccccc4F)CC3)c2O1,14,-5,-7,-3,-2,-2
CN(C)C(=O)Cn1c(SCC(=O)N2CCCc3ccccc32)nc2ccccc21,8,5,-10,-5,-9,6
O=C(Nc1nnc(-c2ccccc2Cl)o1)c1cccnc1,-9,-5,-13,-3,30*,0
O=C1CSC(=S)N1N=Cc1cccc(OCc2ccccc2)c1,x,x,-17,x,x,x
Cc1ccc(Nc2nnc(SCC(=O)Nc3cccnc3Cl)s2)cc1C,-12,-1,35,-4,29*,4
Fc1cccc(NC(=S)NNc2c3ccccc3nc3ccccc23)c1,22,x,11,-1,2,x
O=C(COc1ccc(Cl)cc1)NNC(=O)CSc1nncs1,5,-2,20,-1,29*,6
CCN(CC(=O)Nc1ccc(OC)cc1)C(=O)c1cc([N+](=O)[O-])ccc1N1CCOCC1,x,-7,18,-3,x,0
NS(=O)(=O)c1ccc(CCNC(=O)c2cccc3ccccc23)cc1,9,-10,-17,4,-3,0
Cn1cc(Cl)c(C(=O)Nc2nc3ccc([N+](=O)[O-])cc3s2)n1,2,-7,-26,-4,30*,-3
CCC(=O)NNc1nc2c(C)cc(C)cc2s1,9,1,19,-4,58*,0
O=c1oc2c3c4c(cc2s1)CCCN4CCC3,78*,83,58,7,13,37
CCCN(CCC)CCCNS(=O)(=O)c1cc(Br)cc2c1N(C(C)=O)CC2,11,3,-17,-1,-1,1
O=C(N/N=C/c1cn(Cc2cccc(F)c2)c2ccccc12)c1cc(O)cc(O)c1,66*,80,6,20,12,98
C=C(C)C(=O)Nc1cccc(C2=NOC3(C2)C[C@@H](C(N)=O)N(C(=O)c2cc([N+](=O)[O-])cc([N+](=O)[O-])c2)C3)c1 (stereo not given in full),-9,28,8,2,x,12
N#CCCn1[nH]c(-c2ccccc2)cc1=O,69*,-8,3,-7,5,-3
COc1ccc(S(=O)(=O)N2CCc3ccccc3C2)cc1C(=O)O,2,-9,-5,-2,-6,-3
CCc1nnc(NC(=O)c2cc(-c3ccco3)nc3ccccc23)s1,67*,52,-1,9,6,51
